Active and inactive are the calls of the source.
Legend:
Mus musculus [1] = test: Activation of AMPK in C57BL/6J mouse skeletal muscle assessed as increase of PGC-1alpha transcription at 500 mg/kg, sc after 2 hrs by RT-qPCR analysis; conditions: Muscle tissue
H4IIE [2] = test: Increase of AMPK phosphorylation at Thr172 in rat H4IIE cells at 5 to 10 uM after 1 hr by ELISA; format: cell-based
How it was run: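 Confluent H4IIE cells in 96-well plates were starved overnight in serum-free DMEM (1 g/L glucose), then treated 1 h at 37 °C. Cells were fixed in 4% formaldehyde and endogenous peroxidase quenched with H2O2. Plates were blocked with 10% FBS and probed overnight at 4 °C with anti-p-AMPKα (Thr172), then with HRP secondary and TMB read-out. Mean ± SE, n = 4; Dunnett's test against basal.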

[3] = biological target: 5'-AMP-activated protein kinase catalytic subunit alpha-1 (Rattus norvegicus) (UniProt P54645); test: Increase of AMPKalpha phosphorylation at Thr172 in rat H4IIE cells at 0.3 uM after […] by Western blot analysis; format: cell-based
Chain of 5'-AMP-activated protein kinase catalytic subunit alpha-1 (Rattus norvegicus) (P54645 whole entry): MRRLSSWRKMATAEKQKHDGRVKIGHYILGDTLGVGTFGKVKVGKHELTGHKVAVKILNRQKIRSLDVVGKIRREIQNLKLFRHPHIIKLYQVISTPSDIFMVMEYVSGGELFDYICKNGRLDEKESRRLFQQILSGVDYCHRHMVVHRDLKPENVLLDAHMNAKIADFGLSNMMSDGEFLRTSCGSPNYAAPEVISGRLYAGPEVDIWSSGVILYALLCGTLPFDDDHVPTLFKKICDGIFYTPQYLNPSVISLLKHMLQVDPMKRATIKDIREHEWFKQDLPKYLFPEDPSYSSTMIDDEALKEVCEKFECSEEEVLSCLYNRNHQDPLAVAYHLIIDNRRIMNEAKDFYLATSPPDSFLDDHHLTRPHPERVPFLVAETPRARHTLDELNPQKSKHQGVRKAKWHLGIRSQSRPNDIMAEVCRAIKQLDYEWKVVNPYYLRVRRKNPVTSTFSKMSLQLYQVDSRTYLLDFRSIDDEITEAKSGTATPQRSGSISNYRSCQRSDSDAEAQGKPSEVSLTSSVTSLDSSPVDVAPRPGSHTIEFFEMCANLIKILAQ

3T3-L1 [4] = test: Activation of AMPK in mouse 3T3L1 cells assessed as increase of ADP level by spectrophotometric analysis; format: cell-based
How it was run: (§1)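 Serum-starved H4IIE hepatoma cells, differentiated C2C12 myotubes and differentiated 3T3-L1 adipocytes were exposed 1, 2 and 2 h respectively. Cells were lysed in Tris/SDS/glycerol, nuclease-digested, perchloric acid-extracted and neutralized. ATP, ADP and AMP were separated by C18 HPLC in phosphate buffer at pH 6.2, 40 °C, with detection at […]. AMP/ATP and ADP/ATP ratios were calculated from these levels; mean ± SE, n = 3.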

[5] = biological target: 5'-AMP-activated protein kinase catalytic subunit alpha-1 (Rattus norvegicus) (UniProt P54645); test: Activation of AMPKalpha in rat H4IIE cells assessed as ACC phosphorylation at Ser79 after 1 hr by Western blot analysis; format: cell-based
How it was run: (§2)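 H4IIE cells grown in 1 g/L glucose DMEM, serum-starved overnight, then treated 1 h; 2 mM AICAR served as reference. Lysates (50−100 μg protein) were run on 7.5% SDS-PAGE and immunoblotted for p-AMPKα (Thr172), p-ACC (Ser79), total AMPKα and total ACC.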

Mus musculus [6] = test: Activation of AMPK in C57BL/6J mouse skeletal muscle at 200 mg/kg, po after 2 hrs by Western blot analysis; format: functional, organism-based; parameters: dose 200 mg/kg; conditions: Muscle tissue
How it was run: (§3)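 Male C57BL/6J mice (10 weeks), fasted 4 h, given a single oral dose of 200 mg/kg in 0.5% carboxymethyl cellulose with 0.5% polyoxyethylene sorbitan. Dissected under chloral hydrate anesthesia (500 mg/kg ip) 2 h later. Liver, epididymal white adipose and quadriceps were homogenized in RIPA buffer and immunoblotted for p-AMPKα (Thr172) and p-ACC (Ser79). Signals normalized to α-tubulin; mean ± SE, 5 mice; Student's t test against vehicle.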

C2C12 [7] = test: Activation of AMPK in mouse C2C12 cells assessed as decrease of ATP level by spectrophotometric analysis; format: cell-based
How it was run: as §1

[8] = biological target: 5'-AMP-activated protein kinase catalytic subunit alpha-1 (Mus musculus) (UniProt Q5EG47); test: Increase of AMPKalpha phosphorylation at Thr172 in mouse 3T3L1 cells at 10 uM after 2 hrs by Western blot analysis; format: cell-based; conditions: 3T3-L1
Chain of 5'-AMP-activated protein kinase catalytic subunit alpha-1 (Mus musculus) (Q5EG47 whole entry): as the sequence (P54645 whole entry) above, with T269A, E518D counted along it
How it was run: (§4)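 Cells were starved, then treated 2 h with 2 mM AICAR as reference. C2C12 cells were myotubes differentiated 4 days in 2% horse serum. 3T3-L1 cells were adipocytes differentiated with insulin, dexamethasone and IBMX and used at days 10−14. Lysates were immunoblotted on 7.5% SDS-PAGE for p-AMPKα (Thr172), p-ACC (Ser79), total AMPKα and total ACC.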

Mus musculus [9] = test: Activation of AMPK in C57BL/6J mouse liver assessed as phosphorylated ACC level at 200 mg/kg, po after 2 hrs by Western blot analysis; format: functional, organism-based; parameters: dose 200 mg/kg
How it was run: as §3

[10] = biological target: AMP-activated protein kinase, AMPK (Homo sapiens) (UniProt P54646+O43741+P54619+Q9UGJ0+Q9Y478+Q13131+Q9UGI9); test: Activation of AMPK in LKB1-deficient human HeLa cells at 10 to 100 uM after 1 hr by Western blot analysis; format: cell-based
Rattus norvegicus [11] = species on record: Rattus norvegicus; test: Inhibition of rat liver mitochondrial respiratory chain complex 1 assessed as reduction of oxygen consumption at stage 4 at 10 uM in presence of glutamate and ADP
How it was run: (§5)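 Liver mitochondria from Wistar rats were isolated by differential centrifugation in sucrose/Tris-MOPS/EGTA at pH 7.4, with respiratory control ratio 5−7. O2 uptake was measured with a Clark electrode, State 3/4 induced by 100 μM ADP. Complex I substrate was 5 mM glutamate plus 2.5 mM malate; complex II substrate was 5 mM succinate plus 2 μM rotenone. Dose−response run; mean ± SE, n = 3.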

Mus musculus [12] = test: Activation of AMPK in glucose loaded C57BL/6J mouse assessed as decrease of AUC of blood glucose level at 100 to 200 mg/kg, po after 1 hr by oral glucose tolerance test; format: functional, organism-based
How it was run: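 Male C57BL/6J mice, fasted 15 h, dosed orally at 100 or 200 mg/kg. Glucose (1 M solution, 1 g/kg) given orally 60 min later. Tail-vein blood glucose read at 0, 15, 30, 45, 60, 90 and 120 min, and AUC calculated from the curve. Mean ± SE, 5 mice; one-way ANOVA with Dunnett's test against vehicle.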

Mus musculus [13] = test: Activation of AMPK in C57BL/6J mouse white adipose tissue at 200 mg/kg, po after 2 hrs by Western blot analysis; format: functional, organism-based; parameters: dose 200 mg/kg
How it was run: as §3

[14] = biological target: 5'-AMP-activated protein kinase catalytic subunit alpha-1 (Mus musculus) (UniProt Q5EG47); test: Increase of AMPKalpha phosphorylation at Thr172 in mouse C2C12 cells at 5 uM after 2 hrs by Western blot analysis; format: cell-based
How it was run: as §4

3T3-L1 [15] = test: Activation of AMPK in mouse 3T3L1 cells assessed as increase of AMP level by spectrophotometric analysis; format: cell-based
How it was run: as §1

Mus musculus [16] = test: Activation of AMPK in C57BL/6J mouse liver at 200 mg/kg, po after 2 hrs by Western blot analysis; format: functional, organism-based; parameters: dose 200 mg/kg
How it was run: as §3

Mus musculus [17] = test: Activation of AMPK in glucose loaded C57BL/6J mouse assessed as decrease of AUC of blood glucose level at 500 mg/kg, po after 1 hr by oral glucose tolerance test; format: functional, organism-based; parameters: dose 500 mg/kg
C2C12 [18] = test: Activation of AMPK in mouse C2C12 cells assessed as increase of ADP level by spectrophotometric analysis; format: cell-based
How it was run: as §1

H4IIE [19] = test: Activation of AMPK in rat H4IIE cells assessed as increase of AMP level by spectrophotometric analysis; format: cell-based
How it was run: as §1

Rattus norvegicus [20] = species on record: Rattus norvegicus; test: Inhibition of rat liver mitochondrial respiratory chain complex 1 assessed as reduction of oxygen consumption at stage 4 in presence of glutamate and malate
How it was run: as §5

3T3-L1 [21] = test: Activation of AMPK in mouse 3T3L1 cells assessed as decrease of ATP level by spectrophotometric analysis; format: cell-based
How it was run: as §1

Mus musculus [22] = test: Activation of AMPK in C57BL/6J mouse white adipose tissue assessed as phosphorylated ACC level at 200 mg/kg, po after 2 hrs by Western blot analysis; format: functional, organism-based; parameters: dose 200 mg/kg
How it was run: as §3

C2C12 [23] = test: Activation of AMPK in mouse C2C12 cells assessed as increase of AMP level by spectrophotometric analysis; format: cell-based
How it was run: as §1

H4IIE [24] = test: Activation of AMPK in rat H4IIE cells assessed as increase of ADP/ATP ratio level after 1 hr by spectrophotometric analysis; format: cell-based
How it was run: as §1

H4IIE [25] = test: Activation of AMPK in rat H4IIE cells assessed as increase of AMP/ATP ratio level after 1 hr by spectrophotometric analysis; format: cell-based
How it was run: as §1

[26] = biological target: 5'-AMP-activated protein kinase catalytic subunit alpha-1 (Rattus norvegicus) (UniProt P54645); test: Increase of AMPKalpha phosphorylation at Thr172 in rat H4IIE cells after 1 hr by Western blot analysis; format: cell-based
How it was run: as §2

3T3-L1 [27] = test: Activation of AMPK in mouse 3T3L1 cells assessed as increase of ADP/ATP ratio level after 2 hrs by spectrophotometric analysis; format: cell-based
How it was run: as §1

C2C12 [28] = test: Activation of AMPK in mouse C2C12 cells assessed as increase of ADP/ATP ratio level after 2 hrs by spectrophotometric analysis; format: cell-based
How it was run: as §1

H4IIE [29] = test: Activation of AMPK in rat H4IIE cells assessed as increase of ADP level by spectrophotometric analysis; format: cell-based
How it was run: as §1

H4IIE [30] = test: Activation of AMPK in rat H4IIE cells assessed as decrease of ATP level by spectrophotometric analysis; format: cell-based
How it was run: as §1

3T3-L1 [31] = test: Activation of AMPK in mouse 3T3L1 cells assessed as increase of AMP/ATP ratio level after 2 hrs by spectrophotometric analysis; format: cell-based
How it was run: as §1

Rattus norvegicus [32] = species on record: Rattus norvegicus; test: Inhibition of rat liver mitochondrial respiratory chain complex 2 assessed as reduction of oxygen consumption at stage 4 in presence of succinate and rotenone
How it was run: as §5

Mus musculus [33] = test: Activation of AMPK in C57BL/6J mouse skeletal muscle assessed as increase of PGC-1alpha transcription at 100 to 200 mg/kg, po after 2 hrs by RT-qPCR analysis; conditions: Muscle tissue
C2C12 [34] = test: Activation of AMPK in mouse C2C12 cells assessed as increase of AMP/ATP ratio level after 2 hrs by spectrophotometric analysis; format: cell-based
How it was run: as §1

NC(=O)c1ncn([C@@H]2O[C@H](CO)[C@@H](O)[C@H]2O)c1N
active: Activity (Mus musculus [1])

C/C=C(/C)C(=O)O[C@@H]1CCC2=CC(=O)C(=C(C)C)C[C@]2(C)[C@H]1C
active: Activity (H4IIE [2])

C=C(C)[C@@H]1C[C@@]2(C)C(=CC1=O)CC[C@@H](OC(=O)/C(C)=C\C)[C@@H]2C
inactive: inhibition (Rattus norvegicus [32])
active: Activity [3] | Activity (3T3-L1 [4]) Dose-dependent effect | Activity [5] Dose-dependent effect | Activity (Mus musculus [6]) | Activity (C2C12 [7]) Dose-dependent effect | Activity [8] | Activity (Mus musculus [9]) | Activity [10] | inhibition (Rattus norvegicus [11]) | Activity (H4IIE [2]) | Activity (Mus musculus [12]) | Activity (Mus musculus [13]) | Activity [14] | Activity (3T3-L1 [15]) Dose-dependent effect | Activity (Mus musculus [16]) | Activity (Mus musculus [17]) | Activity (C2C12 [18]) Dose-dependent effect | Activity (H4IIE [19]) Dose-dependent effect | inhibition (Rattus norvegicus [20]) Dose-dependent effect | Activity (3T3-L1 [21]) Dose-dependent effect | Activity (Mus musculus [22]) | Activity (C2C12 [23]) Dose-dependent effect | Activity (H4IIE [24]) Dose-dependent effect | Activity (H4IIE [25]) Dose-dependent effect | Activity [26] Dose-dependent effect | Activity (3T3-L1 [27]) Dose-dependent effect | Activity (C2C12 [28]) Dose-dependent effect | Activity (H4IIE [29]) Dose-dependent effect | Activity (H4IIE [30]) Dose-dependent effect | Activity (3T3-L1 [31]) Dose-dependent effect | Activity (Mus musculus [33]) | Activity (C2C12 [34]) Dose-dependent effect
